From ChEMBL document CHEMBL4706509, “Oligosaccharide-camptothecin conjugates as potential antineoplastic drugs: Design, synthesis and biological evaluation” (Eur J Med Chem, 2020) come the findings set out here.

For one assay, the system named is HEK293. Briefly: Cytotoxicity against human HEK293 cells assessed as reduction in cell viability measured after 48 hrs by MTT assay. It counts as cell-based. The conditions noted are these: HEK293, 48 h. The procedure, abridged: (§1)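 MTT assay; cells seeded in 96-well plates, exposed 48 h to freshly prepared compound at five concentrations, four replicate wells each; MTT (5 mg/mL) added for 4 h, formazan dissolved in DMSO, absorbance at 490 nm. IC50 by nonlinear regression; mean of three independent experiments.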
(Tetrazolium assays rely on reduction of a dye to a coloured formazan, in cell work by metabolically active cells.)

The next assay deals with HCT-116. Briefly: Antitumor activity against human HCT-116 cells assessed as inhibition of cell growth measured after 48 hrs by MTT assay. It counts as functional, cell-based. Particulars: HCT-116, 48 h. A digest of the protocol:
as §1

A further assay has as its system SW1990. Kind of assay: Antitumor activity against human SW1990 cells assessed as inhibition of cell growth measured after 48 hrs by MTT assay. Type of assay: functional, cell-based. Particulars: SW1990, 48 h. A digest of the protocol:
as §1

The subject of a further assay is HepG2. Briefly: Antitumor activity against human HepG2 cells assessed as inhibition of cell growth measured after 48 hrs by MTT assay. Type of assay: functional, cell-based. The conditions noted are these: HepG2, 48 h. The procedure, abridged:
as §1

Assay [1] concerns the target T1, DNA topoisomerase 1 (Homo sapiens) (UniProt P11387).
T1 sequence (whole entry): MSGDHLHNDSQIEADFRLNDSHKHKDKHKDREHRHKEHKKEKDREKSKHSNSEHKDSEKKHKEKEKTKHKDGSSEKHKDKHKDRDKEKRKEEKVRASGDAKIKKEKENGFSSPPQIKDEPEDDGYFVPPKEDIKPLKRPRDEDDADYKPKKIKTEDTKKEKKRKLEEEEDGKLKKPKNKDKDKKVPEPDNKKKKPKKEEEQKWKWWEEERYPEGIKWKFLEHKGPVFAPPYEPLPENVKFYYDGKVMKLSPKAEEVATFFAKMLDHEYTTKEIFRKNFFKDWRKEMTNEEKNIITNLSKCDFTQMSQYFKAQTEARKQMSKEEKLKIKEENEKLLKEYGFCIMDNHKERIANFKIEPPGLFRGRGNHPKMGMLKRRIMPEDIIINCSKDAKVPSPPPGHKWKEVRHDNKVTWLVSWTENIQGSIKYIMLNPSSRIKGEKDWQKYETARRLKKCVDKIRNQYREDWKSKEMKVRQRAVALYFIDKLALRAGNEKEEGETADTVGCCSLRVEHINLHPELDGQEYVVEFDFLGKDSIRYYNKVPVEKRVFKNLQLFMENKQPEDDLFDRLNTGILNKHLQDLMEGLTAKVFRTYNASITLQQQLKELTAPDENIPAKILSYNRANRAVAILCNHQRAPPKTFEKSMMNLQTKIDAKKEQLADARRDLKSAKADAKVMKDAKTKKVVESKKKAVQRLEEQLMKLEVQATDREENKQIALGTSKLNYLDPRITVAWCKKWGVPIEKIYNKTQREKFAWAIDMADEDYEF
Briefly: Inhibition of human recombinant Topoisomerase 1 using supercoiled pBR322 DNA as substrate at 100 uM incubated for 30 mins by ethidium bromide staining based agarose gel electrophoresis. The procedure, abridged: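 Cell-free relaxation assay: 1 U recombinant human Topo I with 0.5 µg supercoiled pBR322 in Topo I buffer (Tris-HCl pH 8.0, KCl, MgCl2, DTT, 0.1% BSA), 37 °C for 30 min. 10-HCPT and irinotecan as positive controls. Supercoiled, relaxed and nicked forms resolved on 0.8% agarose in TAE, 90 V for 2 h, ethidium bromide stained.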

SMILES strings stand for the structures. Active and inactive are the calls of the source. The calls are words filed in the database; no cut-off is given here.

For `CC[C@@]1(OC(=O)NCCOCCOCCO[C@@H]2O[C@H](CO)[C@@H](O)[C@H](O)[C@@H]2O)C(=O)OCc2c1cc1n(c2=O)Cc2cc3ccccc3nc2-1`, the concentration for half-maximal inhibition (IC50) (in general, the concentration needed to halve the response being measured) in the assay on HEK293 stood at 0.6 µM; with HCT-116, 0.5 µM; with SW1990 it was 16.3 µM; in the assay on HepG2, 0.8 µM.
For `CC[C@@]1(OC(=O)NCCOCCOCCOC2O[C@H](COC(C)=O)[C@@H](OC(C)=O)[C@H](OC(N)=O)[C@@H]2OC(C)=O)C(=O)OCc2c1cc1n(c2=O)Cc2cc3ccccc3nc2-1` (single isomer, unassigned), the IC50 with HEK293 was 3.4 µM; in the assay with HCT-116, 4.6 µM; in the assay with SW1990 it was 31.4 µM; with HepG2, 1.8 µM.
For `CC[C@@]1(OC(=O)NCCOCCOC2O[C@H](COC(C)=O)[C@@H](OC(C)=O)[C@H](OC(C)=O)[C@@H]2OC(C)=O)C(=O)OCc2c1cc1n(c2=O)Cc2cc3ccccc3nc2-1` (single isomer, unassigned), the IC50 with HEK293 is 20.6 µM; with HCT-116, 4.4 µM; with SW1990 it was 10.3 µM; in the assay on HepG2, 4.8 µM.
For the compound `CC[C@@]1(OC(=O)NCCOCCO[C@@H]2O[C@H](CO)[C@@H](O)[C@H](O)[C@H]2O)C(=O)OCc2c1cc1n(c2=O)Cc2cc3ccccc3nc2-1`, the IC50 in the assay on HEK293 came to 24.6 µM; with HCT-116, 0.5 µM; with SW1990, 9.6 µM; with HepG2, 1.2 µM.
Take `CC[C@@]1(OC(=O)NCCO[C@@H]2O[C@H](CO)[C@@H](O)[C@H](OC(N)=O)[C@@H]2O)C(=O)OCc2c1cc1n(c2=O)Cc2cc3ccccc3nc2-1`: the IC50 was determined as 3.2 µM in the assay on HEK293, 2.3 µM in the assay on HCT-116, 32.8 µM in the assay with SW1990 and 11.6 µM with HepG2.
As for `CC[C@@]1(OC(=O)NCCOCCOCCO[C@@H]2O[C@H](COC(C)=O)[C@H](OC(C)=O)[C@H](OC(C)=O)[C@H]2OC(C)=O)C(=O)OCc2c1cc1n(c2=O)Cc2cc3ccccc3nc2-1`, the half-maximal inhibitory concentration (IC50) with HEK293 was determined as 0.8 µM; with HCT-116 it was 0.9 µM; in the assay with SW1990, 8.3 µM; in the assay with HepG2 it was 0.7 µM. Further, the inhibition result in assay [1] was “Active”.
On to `CC[C@@]1(OC(=O)NCCOCCOCCO[C@@H]2O[C@H](CO)[C@@H](O)[C@H](OC(N)=O)[C@@H]2O)C(=O)OCc2c1cc1n(c2=O)Cc2cc3ccccc3nc2-1`, for which the half-maximal inhibitory concentration (IC50) amounted to 0.4 µM in the assay on HEK293, 0.9 µM in the assay on HCT-116, 18.2 µM in the assay with SW1990 and 0.8 µM in the assay on HepG2.
For `CC[C@@]1(OC(=O)NCCOCCOCCO[C@@H]2O[C@H](COC(C)=O)[C@@H](OC(C)=O)[C@H](OC(C)=O)[C@@H]2OC(C)=O)C(=O)OCc2c1cc1n(c2=O)Cc2cc3ccccc3nc2-1`, the IC50 was determined as 3.4 µM in the assay with HEK293, 0.6 µM in the assay with HCT-116, 28.9 µM with SW1990 and 1.6 µM in the assay with HepG2.
The like results for `CC[C@@]1(OC(=O)NCCO[C@@H]2O[C@H](COC(C)=O)[C@@H](OC(C)=O)[C@H](OC(C)=O)[C@@H]2OC(C)=O)C(=O)OCc2c1cc1n(c2=O)Cc2cc3ccccc3nc2-1` were, in that order, 2.3 µM, 7.5 µM, 9.7 µM and 4.3 µM.
For `CC[C@@]1(OC(=O)NCCO[C@@H]2O[C@H](COC(C)=O)[C@@H](OC(C)=O)[C@H](OC(N)=O)[C@@H]2OC(C)=O)C(=O)OCc2c1cc1n(c2=O)Cc2cc3ccccc3nc2-1`, the 50% inhibitory concentration (IC50) in the assay with HEK293 turned out to be 3.9 µM; with HCT-116, 10.8 µM; in the assay with SW1990 it was 20.6 µM; with HepG2 it was 18.5 µM.
The like results for `CC[C@@]1(OC(=O)NCCOCCOCCO[C@@H]2O[C@H](CO)[C@@H](O)[C@H](O)[C@H]2O)C(=O)OCc2c1cc1n(c2=O)Cc2cc3ccccc3nc2-1` were, in that order, 0.7 µM, 4.8 µM, 12.5 µM and 1.3 µM.
For the compound `CC[C@@]1(OC(=O)NCCO[C@@H]2O[C@H](CO)[C@@H](O)[C@H](O)[C@H]2O)C(=O)OCc2c1cc1n(c2=O)Cc2cc3ccccc3nc2-1`, the IC50 is 3.5 µM in the assay with HEK293, 4.3 µM with HCT-116, 10.3 µM in the assay with SW1990 and 3.8 µM with HepG2.
In the case of `CC[C@@]1(OC(=O)NCCOCCOC2O[C@H](COC(C)=O)[C@@H](OC(C)=O)[C@H](OC(C)=O)[C@H]2OC(C)=O)C(=O)OCc2c1cc1n(c2=O)Cc2cc3ccccc3nc2-1` (single isomer, unassigned), the IC50 in the assay with HEK293 turned out to be 12.3 µM; in the assay on HCT-116, 4.2 µM; in the assay with SW1990, 10.3 µM; in the assay on HepG2 it was 2.1 µM.
With `CC[C@@]1(OC(=O)NCCO[C@@H]2O[C@H](CO)[C@@H](O)[C@H](O)[C@@H]2O)C(=O)OCc2c1cc1n(c2=O)Cc2cc3ccccc3nc2-1`, the IC50 in the assay with HEK293 is 5.8 µM; in the assay with HCT-116, 8.2 µM; in the assay on SW1990, 20.4 µM; in the assay on HepG2 it was 10.3 µM.
The like results for `CC[C@@]1(OC(=O)NCCO[C@@H]2O[C@H](COC(C)=O)[C@@H](OC(C)=O)[C@H](OC(C)=O)[C@H]2OC(C)=O)C(=O)OCc2c1cc1n(c2=O)Cc2cc3ccccc3nc2-1` were, in that order, 29.5 µM, 15 µM, 24.8 µM and 29.9 µM.
As for `CC[C@@]1(OC(=O)NCCO[C@@H]2O[C@H](COC(C)=O)[C@H](OC(C)=O)[C@H](OC(C)=O)[C@H]2OC(C)=O)C(=O)OCc2c1cc1n(c2=O)Cc2cc3ccccc3nc2-1`, the IC50 with HEK293 amounted to 8.6 µM; in the assay on HCT-116, 29.5 µM; with SW1990, 37.5 µM; in the assay on HepG2 it was 60.2 µM.
`CC[C@@]1(OC(=O)NCCOCCOCCO[C@@H]2O[C@H](COC(C)=O)[C@@H](OC(C)=O)[C@H](OC(C)=O)[C@H]2OC(C)=O)C(=O)OCc2c1cc1n(c2=O)Cc2cc3ccccc3nc2-1`: the half-maximal inhibitory concentration (IC50) in the assay with HEK293 is 0.6 µM; in the assay on HCT-116, 0.8 µM; in the assay with SW1990 it was 4.5 µM; in the assay on HepG2 it was 0.7 µM.
As to `CC[C@@]1(O)C(=O)OCc2c1cc1n(c2=O)Cc2cc3cc(O)ccc3nc2-1`, the inhibition entry in assay [1] is “Active”.
For `CC[C@@]1(OC(=O)NCCO[C@@H]2O[C@H](CO)[C@H](O)[C@H](O)[C@H]2O)C(=O)OCc2c1cc1n(c2=O)Cc2cc3ccccc3nc2-1`, the half-inhibitory concentration (IC50) with HEK293 was 2.2 µM; in the assay on HCT-116 it was 4.1 µM; in the assay with SW1990, 9.3 µM; in the assay with HepG2, 4.9 µM.
With `CC[C@@]1(OC(=O)NCCOCCOCCO[C@@H]2O[C@H](CO)[C@H](O)[C@H](O)[C@H]2O)C(=O)OCc2c1cc1n(c2=O)Cc2cc3ccccc3nc2-1`, the IC50 was found to be 0.7 µM with HEK293, 8.2 µM in the assay with HCT-116, 19.9 µM in the assay on SW1990 and 1.2 µM with HepG2. For the same compound, the inhibition entry in assay [1] is “Active”.
On to `CC[C@@]1(OC(=O)NCCOCCO[C@@H]2O[C@H](COC(C)=O)[C@@H](OC(C)=O)[C@H](OC(N)=O)[C@@H]2OC(C)=O)C(=O)OCc2c1cc1n(c2=O)Cc2cc3ccccc3nc2-1`, for which the IC50 with HEK293 worked out at 50.2 µM; with HCT-116, 3.6 µM; in the assay on SW1990 it was 7.6 µM; with HepG2 it was 3.7 µM.
`CC[C@@]1(OC(=O)NCCO[C@@H]2O[C@H](COC(C)=O)[C@@H](OC(C)=O)[C@H](OC(C)=O)[C@@H]2O[C@H]2O[C@H](COC(C)=O)[C@@H](OC(C)=O)[C@H](OC(N)=O)[C@H]2OC(C)=O)C(=O)OCc2c1cc1n(c2=O)Cc2cc3ccccc3nc2-1`: the concentration for half-maximal inhibition (IC50) in the assay with HEK293 was determined as 1.6 µM; with HCT-116, 6.7 µM; in the assay on SW1990, 25.1 µM; in the assay with HepG2, 4.2 µM. In assay [1], the inhibition result was “Active”.
Turning to `CC[C@@]1(OC(=O)NCCOCCO[C@@H]2O[C@H](CO)[C@@H](O)[C@H](O)[C@@H]2O)C(=O)OCc2c1cc1n(c2=O)Cc2cc3ccccc3nc2-1`, the half-maximal inhibitory concentration (IC50) was 22.4 µM in the assay with HEK293, 5.6 µM with HCT-116, 3.2 µM in the assay with SW1990 and 0.3 µM in the assay on HepG2.
On to `CC[C@@]1(OC(=O)NCCOCCO[C@@H]2O[C@H](CO)[C@H](O)[C@H](O)[C@H]2O)C(=O)OCc2c1cc1n(c2=O)Cc2cc3ccccc3nc2-1`, for which the IC50 was determined as 43.5 µM with HEK293, 2.6 µM with HCT-116, 10.6 µM in the assay on SW1990 and 2.8 µM with HepG2.
